Test results published in ChEMBL document CHEMBL4725470, “Synthesis and Biological Evaluation of Pyrroloindolines as Positive Allosteric Modulators of the α1β2γ2 GABA Receptor” (ACS Med Chem Lett, 2020).
Active and inactive are the calls of the source. The rule behind the calls is not given here.

Key:
[1] = Positive allosteric modulator activity at rat alpha1beta2gamma2L GABA-A receptor expressed in Xenopus laevis oocytes in presence of EC2-5 GABA by two-electrode voltage clamp assay; type: cell-based; details: Oocyte
[2] = target: T1, GABA-A receptor; alpha-1/beta-2/gamma-2 (Homo sapiens) (UniProt P14867+P47870+P18507); test: Positive allosteric modulator activity at human alpha1beta2Sgamma2S GABA-A receptor expressed in Xenopus laevis oocytes assessed as potentiation of EC10 GABA response by two electrode voltage-clamp assay relative to control; type: cell-based; details: Oocyte
Procedure, shortened: (§1)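 Same sequence as the EC50 potentiation protocol: baseline GABA doses, ligand alone, 30 s incubation, then coapplication, then two GABA check doses. Here 40 μM PAM is coapplied with an EC10–15 GABA dose. The EC10–15 for each mutant receptor was verified from full GABA dose–response curves.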

[3] = target: T2, GABA-A receptor; alpha-1/beta-2/gamma-2 (Homo sapiens, UniProt P14867+P18507+P47870); test: Positive allosteric modulator activity at human alpha1beta2Sgamma2S GABA-A receptor expressed in Xenopus laevis oocytes in presence of EC5 GABA by two electrode voltage-clamp assay; type: cell-based, Oocyte
T2 sequence (P14867 whole entry): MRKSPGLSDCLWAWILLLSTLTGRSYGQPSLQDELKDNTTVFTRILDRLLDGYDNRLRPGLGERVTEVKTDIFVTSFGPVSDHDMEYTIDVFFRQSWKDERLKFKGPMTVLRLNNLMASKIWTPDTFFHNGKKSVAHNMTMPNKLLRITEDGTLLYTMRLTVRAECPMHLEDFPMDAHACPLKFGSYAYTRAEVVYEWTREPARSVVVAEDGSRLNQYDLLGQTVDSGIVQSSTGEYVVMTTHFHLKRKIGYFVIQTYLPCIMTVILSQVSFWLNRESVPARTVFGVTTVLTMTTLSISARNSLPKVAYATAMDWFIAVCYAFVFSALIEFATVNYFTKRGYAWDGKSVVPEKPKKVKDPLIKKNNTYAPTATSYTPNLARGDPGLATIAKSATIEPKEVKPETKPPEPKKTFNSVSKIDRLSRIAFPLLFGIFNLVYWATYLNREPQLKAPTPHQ
T2 sequence (P47870 whole entry): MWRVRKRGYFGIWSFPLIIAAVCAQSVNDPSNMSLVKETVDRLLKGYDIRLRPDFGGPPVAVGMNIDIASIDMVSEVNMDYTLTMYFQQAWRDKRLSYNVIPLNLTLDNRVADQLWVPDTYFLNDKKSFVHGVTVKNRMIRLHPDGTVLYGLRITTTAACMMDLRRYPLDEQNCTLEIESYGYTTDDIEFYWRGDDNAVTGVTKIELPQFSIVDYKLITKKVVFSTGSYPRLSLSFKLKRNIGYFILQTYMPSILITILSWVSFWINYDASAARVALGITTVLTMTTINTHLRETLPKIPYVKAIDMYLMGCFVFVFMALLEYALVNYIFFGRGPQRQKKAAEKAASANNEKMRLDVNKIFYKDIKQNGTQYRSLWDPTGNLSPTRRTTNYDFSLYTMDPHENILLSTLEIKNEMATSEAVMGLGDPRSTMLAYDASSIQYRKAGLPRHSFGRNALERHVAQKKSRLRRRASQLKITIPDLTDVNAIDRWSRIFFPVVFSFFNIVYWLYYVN
T2 sequence (P18507 whole entry): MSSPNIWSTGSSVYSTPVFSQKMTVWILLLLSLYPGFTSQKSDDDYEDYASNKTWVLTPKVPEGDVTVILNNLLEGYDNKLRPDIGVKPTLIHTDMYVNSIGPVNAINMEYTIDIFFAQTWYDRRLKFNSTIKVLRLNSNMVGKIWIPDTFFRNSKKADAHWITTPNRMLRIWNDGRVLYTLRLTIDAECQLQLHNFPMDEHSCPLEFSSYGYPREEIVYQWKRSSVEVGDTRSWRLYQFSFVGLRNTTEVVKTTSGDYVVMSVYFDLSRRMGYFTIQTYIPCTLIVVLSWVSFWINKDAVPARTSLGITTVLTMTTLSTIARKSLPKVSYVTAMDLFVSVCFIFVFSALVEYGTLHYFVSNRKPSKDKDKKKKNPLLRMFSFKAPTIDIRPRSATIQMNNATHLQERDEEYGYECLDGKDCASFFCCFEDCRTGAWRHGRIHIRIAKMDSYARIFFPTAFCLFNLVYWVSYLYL
Procedure, shortened: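 Modulator dose–response with each concentration coapplied with GABA EC5. The peak current at GABA EC5 alone was subtracted from all responses, and the EC50 was taken from the fitted curve.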

[4] = target: T1, GABA-A receptor; alpha-1/beta-2/gamma-2 (Homo sapiens); test: Agonist activity at human alpha1beta2Sgamma2S GABA-A receptor expressed in Xenopus laevis oocytes by two electrode voltage-clamp assay; type: cell-based; details: Oocyte, filed as agonist
Procedure, shortened: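 Test ligand applied alone at 40 μM to oocytes expressing human α1β2γ2 receptors. Current read by two-electrode voltage clamp and compared with GABA EC50 responses recorded in the same sequence.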

[5] = target: T1, GABA-A receptor; alpha-1/beta-2/gamma-2 (Homo sapiens); test: Positive allosteric modulator activity at human alpha1beta2Sgamma2S GABA-A receptor expressed in Xenopus laevis oocytes assessed as potentiation of EC50 GABA response at 40 uM by two electrode voltage-clamp assay relative to control; type: cell-based; details: Oocyte
Procedure, shortened: (§2)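 Two-electrode voltage clamp in oocytes. Three GABA EC50 applications set the baseline. The test ligand alone is then given at 40 μM, followed after a 30 s incubation by GABA EC50 plus 40 μM ligand. Two further GABA EC50 doses check receptor function after modulation. Result is the percent change relative to the GABA-only baseline.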

[6] = target: GABA-A receptor; GABA-A site (alpha1/beta2 interface) (Homo sapiens) (UniProt P14867+P47870); test: Positive allosteric modulator activity at human alpha1beta2S GABA-A receptor expressed in Xenopus laevis oocytes assessed as potentiation of EC50 GABA response at 40 uM by two electrode voltage-clamp assay relative to control; type: cell-based; details: Oocyte; procedure, shortened: as §2
[7] = tested on: Oocyte; test: Positive allosteric modulator activity at human GABA-A receptor alpha1beta2Sgamma2S Y209Q mutant expressed in Xenopus laevis oocytes assessed as potentiation of EC10 GABA response by two electrode voltage-clamp assay relative to control; type: cell-based; details: filed as positive allosteric modulator; procedure, shortened: as §1
[8] = tested on: Oocyte; test: Positive allosteric modulator activity at human GABA-A receptor alpha1beta2Sgamma2S H129R mutant expressed in Xenopus laevis oocytes assessed as potentiation of EC10 GABA response by two electrode voltage-clamp assay relative to control; type: cell-based; details: filed as positive allosteric modulator; procedure, shortened: as §1
[9] = tested on: Oocyte; test: Positive allosteric modulator activity at human GABA-A receptor alpha1beta2Sgamma2S S297I/N289I/S319I triple mutant expressed in Xenopus laevis oocytes assessed as potentiation of EC10 GABA response by two electrode voltage-clamp assay relative to control; type: cell-based; procedure, shortened: as §1
[10] = tested on: Oocyte; test: Positive allosteric modulator activity at human GABA-A receptor alpha1beta2Sgamma2S Q88C mutant expressed in Xenopus laevis oocytes assessed as potentiation of EC10 GABA response by two electrode voltage-clamp assay relative to control; type: cell-based; details: filed as positive allosteric modulator; procedure, shortened: as §1
[11] = target: T1, GABA-A receptor; alpha-1/beta-2/gamma-2 (Homo sapiens); test: Positive allosteric modulator activity at human alpha1beta2Sgamma2S GABA-A receptor expressed in Xenopus laevis oocytes in presence of EC50 GABA by two electrode voltage-clamp assay; type: cell-based; details: Oocyte, filed as positive allosteric modulator
[12] = filed as positive allosteric modulator

`Cc1ccc(-c2nc3ccc(C)cn3c2CC(=O)N(C)C)cc1` [ZOLPIDEM] gave an EC50 [1] of 0.34 µM.

In the case of `COc1ccc2c(c1)[C@@]1(O)CCN(C)[C@@]1(c1ccccc1)N2C`, the Activity [2] is reported as 17%.

With `COc1ccc([C@@]23N(C)CC[C@]2(O)c2ccccc2N3C)cc1` (racemic) the Activity [2] was “inactive”.

Molecule `CN1CC[C@@]2(O)c3ccccc3N(C)[C@@]12c1ccc(Br)cc1` has an Activity [2, 12] of 155%.

In the case of `CN1c2ccccc2[C@@]2(O)CCN(C(=O)OCc3ccccc3)[C@@]12c1ccccc1`, the Activity [2] is reported as 9.6%.

`CN1CC[C@]2(O)c3ccccc3N(C)[C@]12c1ccccc1` [listing 1 of 2 here] gave an EC50 [3] of 110 µM.

With `CN1CC[C@]2(O)c3cc(Br)ccc3N(C)[C@]12c1ccccc1` the Activity [4] was “Active” and the Activity [2, 12] was 213%.

In the case of `CN1CC[C@]2(O)c3ccccc3N(C)[C@]12c1ccccc1` (racemic), the Activity [5] is reported as 17%, the Activity [6] is reported as 28% and the Activity [7] is reported as “Active”. For the same molecule, the Activity [8] was “Active”, the Activity [9] was 1% and the Activity [2, 12] was 62%. For the same molecule, the Activity [10] was “Active” and the Activity [11] was “Active”.

`CN1CC[C@@]2(O)c3cc(N4CCOCC4)ccc3N(C)[C@@]12c1ccccc1` showed an Activity [2] of -4.8%.

`CCN(CC)CCN1C(=O)CN=C(c2ccccc2F)c2cc(Cl)ccc21` [FLURAZEPAM] gave an EC50 [1] of 0.27 µM.

Molecule `CN1CC[C@]2(O)c3cc(C(F)(F)F)ccc3N(C)[C@]12c1ccccc1` has an Activity [2, 12] of 108%.

For `CN1CC[C@@]2(O)c3ccccc3N(C)[C@@]12c1ccccc1`, the Activity [6] was 9.2%.

With `CN1CC[C@]2(O)c3cc(I)ccc3N(C)[C@]12c1ccccc1` the Activity [4] was “Active” and the Activity [2, 12] was 231%.

With `CN1c2ccccc2[C@@]2(O)CCN[C@@]12c1ccccc1` the Activity [2, 12] was 41%.

`CO[C@]12CCN(C)[C@@]1(c1ccccc1)N(C)c1ccccc12` showed an Activity [2] of 21%.

`CN1CC[C@]2(O)c3ccccc3N(C)[C@]12c1ccccc1` [listing 2 of 2 here] showed an Activity [5] of 16%, an Activity [6] of 17% and an Activity [2, 12] of 125%.

For `CN1CC[C@]2(O)c3ccccc3N(C)[C@]12c1ccc(Br)cc1`, the Activity [2, 12] was 98%.

`CN1CC[C@]2(F)c3ccccc3N(C)[C@]12c1ccccc1` gave an Activity [2, 12] of 100%.
